Measured values taken from PubChem BioAssay.
Inconclusive results are not listed.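 How the source made its calls, unless noted: active means growth inhibition above 25% in both replicates, a cutoff set 3 SD above the mean; inconclusive means above 25% in only one replicate; inactive means the rest.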

Experiments:
[1] = S. cerevisiae growth inhibition in permissive medium (OD615), pilot counter-assay for S. cerevisiae lifespan shortening project, permissive growth control (AID 705); conditions: OD615, 24 h, at 10 µM, active compounds read high
Method in brief: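 assay system = Saccharomyces cerevisiae strain carrying genetically modified DeaD replicative-lifespan system | medium = SC raffinose/galactose permissive medium | dosing = 10 µM single dose, 0.25% DMSO | schedule = 24 h compound exposure at 30 °C after 4 h pre-growth | measured by = OD at 615 nm | read-out basis = growth inhibition from lowered OD615 after 24 h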

[2] = S. cerevisiae growth inhibition in restrictive medium, OD615, pilot screen, restrictive growth control, yeast lifespan reduction project (AID 706;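 active means growth inhibition above a set limit, 3 SD over mean compound inhibition, in both replicates, cut at about 43% in these data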;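 further: modified DeaD lifespan yeast strain shifted to restrictive glucose medium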); conditions: OD615, 48 h, at 10 µM, active compounds read high
Method in brief: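 Buffer or medium: CSMM-D glucose medium. Material: genetically modified Saccharomyces cerevisiae, DeaD replicative lifespan assay strain. Times: 48 h compound exposure at 30 °C. Measured by: optical density at 615 nm.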

[3] = doxorubicin toxicity protection in MRP-1 cells – H69AR cells, CellTiter-Glo, duplicate, MRP-1 activator project, pilot screen (AID 807;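 active means viability increase at or above a cutoff of the median across tested compounds plus 3 SD, cut at about 8.5% in these data, passing the limit was not always enough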;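 further: compound pretreatment 18-22 h then 72 h combined with doxorubicin; 0% = doxorubicin alone and 100% = vehicle without doxorubicin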); conditions: H69AR viability with doxorubicin, CellTiter-Glo luminescence; at 10 µM; active compounds read high
[4] = viability of HCT116 without oncogenic beta-catenin – human colon tumor cells, pilot screen (AID 823;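 active means cell viability at or below a set limit in both duplicate runs, the limit being the all-compound median minus 4 SD, cut at about 23% in these data, passing the limit was not always enough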;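 further: 0% = wells killed by 20 µM Hyamine and 100% = untreated DMSO cell wells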); conditions: HCT116 beta-catenin knockout viability, CellTiter-Glo, 60 h; at 10 µM; active compounds read low
[5] = viability of PTEN-null HCT116 cells – cell-based, HCT116 clonal line, CellTiter-Glo, pilot screen (AID 824;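 active means viability at or below 27.92% in each of two runs, the all-compound median minus 4 SD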;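 further: 0% = 20 µM Hyamine control and 100% = vehicle cell control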); conditions: HCT116 PTEN-deleted viability, 60 h, at 10 µM, active compounds read low
[6] = RAM pathway blockade in budding yeast – dse1pr::URA3 reporter, 5-FOA selection, pilot screen (AID 869;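 active means inhibition over a set limit, the all-compound mean plus 3 SD, in both replicate runs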;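 further: 0% = DMSO wells with no growth and 100% = 10 µM 1-NA-PP1 with full growth; RAM network block rescues cells from 5-FOA so hits raise OD615 growth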); conditions: S. cerevisiae dse1pr::URA3 5-FOA growth, OD615, 2 d; at 10 µM; active compounds read high; strain carries analog-sensitive mutant Cbk1 kinase
[7] = RAM signaling pathway blockade in yeast – S. cerevisiae, Pdr1DBD-CYC8 efflux-inhibited sensitized strain, primary screen (AID 1298;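 active means RAM network inhibition above 8.4% in each of two replicates, 3 SD over the compound average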;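 further: 0% = DMSO untreated cells without growth and 100% = 10 µM 1-NA-PP1 full growth; higher means more yeast growth rescued from 5-FOA killing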); conditions: S. cerevisiae cbk1-as DSE1-URA3 strain, 5-FOA growth OD615, 2 d; at 50 µM; active compounds read high

Cn1cccc1Cc1nnc(SCC(=O)N2CCCCCC2)n1-c1ccc(F)cc1
inactive: growth inhibition [1] 0.935% | growth inhibition [2] 18% | viability increase [3] -1.67% | viability [4] 84% | viability [5] 88.5% | inhibition [6] 1.27% | RAM network inhibition [7] 4.48%

O=C(O)CN1C(=O)C2C3C=CC(C3)C2C1=O (stereo not drawn)
inactive: growth inhibition [1] -14.3% | growth inhibition [2] -14.5% | viability increase [3] 0.28% | viability [4] 102% | viability [5] 88% | inhibition [6] 1.61% | RAM network inhibition [7] 2.2%

CC1CCN(C(=O)C(Cc2ccccc2)n2cccc2)CC1 (stereo not drawn)
inactive: growth inhibition [1] -6.79% | growth inhibition [2] -8.94% | viability increase [3] -3.15% | viability [4] 87.9% | viability [5] 79% | inhibition [6] 2.27% | RAM network inhibition [7] 5.92%

O=C(CCCOc1ccc(Cl)cc1)N1CCCCC1
inactive: growth inhibition [1] -13.2% | growth inhibition [2] -11.9% | viability increase [3] 3.35% | viability [4] 96.1% | viability [5] 96.8% | inhibition [6] 0.44% | RAM network inhibition [7] -0.78%

CCN1C(=O)c2cccc3c(N)ccc1c23
inactive: growth inhibition [1] -0.755% | growth inhibition [2] -11% | viability increase [3] -5.55% | viability [4] 74.2% | viability [5] 68.3% | inhibition [6] 0% | RAM network inhibition [7] 1.92%

COc1ccc(N2C(=O)C3CCCN3C2c2cccc(C)c2)cc1 (stereo not drawn)
inactive: growth inhibition [1] 2.65% | growth inhibition [2] 15% | viability increase [3] -3.13% | viability [4] 97.4% | viability [5] 100% | inhibition [6] 1.83% | RAM network inhibition [7] -1.25%

CN(CCCNC(=O)C1CCC(=O)N1Cc1ccc(F)cc1)c1ccccc1 (stereo not drawn)
inactive: growth inhibition [1] 4.99% | growth inhibition [2] -8.76% | viability increase [3] -1.51% | viability [4] 95.5% | viability [5] 90.5% | inhibition [6] 0.54% | RAM network inhibition [7] 0.72%

CCc1ccccc1S(=O)(=O)Cc1ccc(C(=O)N2CCN(c3ccccn3)CC2)o1
inactive: growth inhibition [1] -8.76% | growth inhibition [2] -27% | viability increase [3] -3.28% | viability [4] 84.1% | viability [5] 78% | inhibition [6] 1.54% | RAM network inhibition [7] 2.4%

CC1Cc2ccccc2C(=O)N1 (stereo not drawn)
inactive: growth inhibition [1] 0.58% | growth inhibition [2] 11.4% | viability increase [3] 0.15% | viability [4] 106% | viability [5] 99% | inhibition [6] 0.36% | RAM network inhibition [7] 3.5%

CCOC(=O)c1ccc2ncc(C(=O)OCC)c(NCCCN3CCOCC3)c2c1
inactive: growth inhibition [1] -4.12% | growth inhibition [2] 8.23% | viability increase [3] -5.66% | viability [4] 81.2% | viability [5] 84.5% | inhibition [6] 0.495% | RAM network inhibition [7] 0.57%

CC(=O)Nc1ccc(S(=O)(=O)NCc2ccc3c(c2)cc(C)n3C)cc1
inactive: growth inhibition [1] 8.2% | growth inhibition [2] 10.1% | viability increase [3] 0.21% | viability [4] 101% | viability [5] 99.2% | inhibition [6] 3.49% | RAM network inhibition [7] 2.12%

O=C(c1ccc(CS(=O)(=O)c2ccc(Br)cc2)o1)N1CCN(C2CCCCC2)CC1
inactive: growth inhibition [1] 0.435% | growth inhibition [2] 9.43% | viability increase [3] -3.78% | viability [4] 112% | viability [5] 95.8% | inhibition [6] 1.93% | RAM network inhibition [7] 0.46%

Cc1nnc(Sc2nc3c(c(=O)[nH]c(=O)n3C)n2Cc2ccccc2Cl)s1
inactive: growth inhibition [1] -9.12% | growth inhibition [2] -9.02% | viability increase [3] -2.89% | viability [4] 96.8% | viability [5] 90.5% | inhibition [6] 1.07% | RAM network inhibition [7] 2.84%

CC1CC(C)CN(CCCNC(=O)Cc2c(C(=O)O)[nH]c3ccccc23)C1 (stereo not drawn)
inactive: growth inhibition [1] -11.5% | growth inhibition [2] -13.5% | viability increase [3] -0.1% | viability [4] 103% | viability [5] 99.6% | inhibition [6] 0.68% | RAM network inhibition [7] 1.78%

COc1ccc(-c2nc(C#N)c(NCCCN3CCOCC3)o2)cc1
inactive: growth inhibition [1] 0.22% | growth inhibition [2] -5.34% | viability increase [3] -0.09% | viability [4] 103% | viability [5] 94% | inhibition [6] 1.28% | RAM network inhibition [7] 0.89%

CCOc1ccc(C2CC(c3cccc(OC)c3)Nc3ncnn32)cc1 (stereo not drawn)
inactive: growth inhibition [1] -2.08% | growth inhibition [2] -1.26% | viability increase [3] -0.82% | viability [4] 94% | viability [5] 90% | inhibition [6] 1.15% | RAM network inhibition [7] 1.4%

CCOC(=O)N1CCC(N2CC34C=CC(O3)C(C(=O)Nc3ccc(C)cc3)C4C2=O)CC1 (stereo not drawn)
inactive: growth inhibition [1] -0.385% | growth inhibition [2] -0.16% | viability increase [3] 1.43% | viability [4] 100% | viability [5] 102% | inhibition [6] 1.33% | RAM network inhibition [7] 2.54%

CCc1ccc(-n2c(O)cnc2Nc2nc(C)cc(C)n2)cc1
inactive: growth inhibition [1] -7.38% | growth inhibition [2] -12.2% | viability increase [3] 1.61% | viability [4] 103% | viability [5] 103% | inhibition [6] 0.325% | RAM network inhibition [7] 3.23%

CCOC(=O)Cn1c(=O)oc2cc(S(=O)(=O)NCc3cccs3)ccc21
inactive: growth inhibition [1] -3.16% | growth inhibition [2] 1.21% | viability increase [3] -1.22% | viability [4] 90.6% | viability [5] 86.9% | inhibition [6] 0.73% | RAM network inhibition [7] 0.2%

Cc1cc(C)n2nc3nc4c(cc3c2n1)CCCC4
inactive: growth inhibition [1] -8.72% | growth inhibition [2] -14.6% | viability increase [3] -4.42% | viability [4] 88.2% | viability [5] 82.7% | inhibition [6] 4.34% | RAM network inhibition [7] 3.01%

CCOc1ccc(-c2nnc(-c3ccco3)o2)cc1
inactive: growth inhibition [1] -1.61% | growth inhibition [2] 5.67% | viability increase [3] 1.72% | viability [4] 94.5% | viability [5] 101% | inhibition [6] 0.695% | RAM network inhibition [7] 2.38%

CC(C)(C)NC(=O)CSc1nc(O)cc(=O)n1-c1ccccc1F
inactive: growth inhibition [1] -5.45% | growth inhibition [2] -3.51% | viability increase [3] -0.7% | viability [4] 95.5% | viability [5] 101% | inhibition [6] 0.91% | RAM network inhibition [7] 1.87%

Cn1c2c(c(=O)n(C)c1=O)C1c3ccccc3OCC1C(C)(C)O2 (stereo not drawn)
inactive: growth inhibition [1] -15.4% | growth inhibition [2] -19.5% | viability increase [3] -2.46% | viability [4] 98.7% | viability [5] 96.1% | inhibition [6] -0.05% | RAM network inhibition [7] 0.68%

Cc1ccc(C(C(=O)NC2CCCCC2)N2CCCC2)cc1 (stereo not drawn)
inactive: growth inhibition [1] -4.08% | growth inhibition [2] -8.76% | viability increase [3] -3.02% | viability [4] 88.9% | viability [5] 93% | inhibition [6] 0.835% | RAM network inhibition [7] 8.97%
